In brackets after ≈: the same amount, converted by molar mass.
What was measured:
Type in all cases: functional
Streptococcus pneumoniae [1] = assay: Potency index, ratio of azithromycin MIC to compound MIC for erythromycin-resistant Streptococcus pneumoniae AB11 harboring ermB and mefA gene
Streptococcus pneumoniae [2] = assay: Potency index, ratio of azithromycin MIC to compound MIC for erythromycin-resistant Streptococcus pneumoniae A22072 harboring mefA gene
Streptococcus pneumoniae [3] = assay: Potency index, ratio of clarithromycin MIC to compound MIC for erythromycin-resistant Streptococcus pneumoniae AB11 harboring ermB and mefA gene
Streptococcus pneumoniae [4] = assay: Antibacterial activity against erythromycin-resistant Streptococcus pneumoniae B1 harboring ermB gene after 24 hrs by tube-dilution method; settings: B1, 24 h
Method in brief: (§1)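 MIC determined by the NCCLS-recommended standard broth microdilution method against erythromycin-resistant S. pneumoniae strains (A22072 mef, B1 erm, AB11 erm plus mef) and methicillin-resistant S. aureus ATCC43300.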

Staphylococcus aureus [5] = assay: Antibacterial activity against erythromycin-susceptible Staphylococcus aureus ATCC 25923 after 24 hrs by […]; settings: ATCC 25923, 24 h
Escherichia coli = assay: Antibacterial activity against penicillin-susceptible Escherichia coli ATCC 25922 incubated for 24 hrs by […]; settings: ATCC 25922, 24 h
Streptococcus pneumoniae [6] = assay: Antibacterial activity against erythromycin-resistant Streptococcus pneumoniae AB11 harboring ermB and mefA genes after 24 hrs by tube-dilution method; settings: AB11, 24 h; method in brief: as §1
Streptococcus pneumoniae [7] = assay: Antibacterial activity against erythromycin-resistant Streptococcus pneumoniae A22072 harboring mefA gene after 24 hrs by […]; settings: A22072, 24 h
Pseudomonas aeruginosa = assay: Antibacterial activity against penicillin-susceptible Pseudomonas aeruginosa ATCC 27853 incubated for 24 hrs by […]; settings: ATCC 27853, 24 h
Bacillus subtilis = assay: Antibacterial activity against erythromycin-susceptible Bacillus subtilis ATCC 9372 after 24 hrs by tube-dilution method; settings: ATCC 9372, 24 h
Method in brief: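 MIC by standard NCCLS broth microdilution. Reference macrolides clarithromycin and azithromycin run alongside.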

Streptococcus pneumoniae [8] = assay: Potency index, ratio of clarithromycin MIC to compound MIC for erythromycin-resistant Streptococcus pneumoniae A22072 harboring mefA gene
Staphylococcus aureus [9] = assay: Antibacterial activity against methicillin-resistant Staphylococcus aureus ATCC 43300 after 24 hrs by tube-dilution method; settings: ATCC 43300, 24 h; method in brief: as §1
Streptococcus pyogenes [10] = assay: Antibacterial activity against erythromycin-resistant Streptococcus pyogenes R1 after 24 hrs by tube-dilution method; settings: R1, 24 h
Streptococcus pyogenes [11] = assay: Antibacterial activity against erythromycin-susceptible Streptococcus pyogenes after 24 hrs […]
Streptococcus pyogenes [12] = assay: Potency index, ratio of clarithromycin MIC to compound MIC for erythromycin-resistant Streptococcus pyogenes R1
Streptococcus pyogenes [13] = assay: Potency index, ratio of azithromycin MIC to compound MIC for erythromycin-resistant Streptococcus pyogenes R1
Staphylococcus aureus [14] = assay: Potency index, ratio of azithromycin MIC to compound MIC for methicillin-resistant Staphylococcus aureus ATCC 43300
Streptococcus pneumoniae [15] = assay: Potency index, ratio of clarithromycin MIC to compound MIC for erythromycin-resistant Streptococcus pneumoniae B1 harboring ermB gene
Staphylococcus aureus [16] = assay: Potency index, ratio of clarithromycin MIC to compound MIC for methicillin-resistant Staphylococcus aureus ATCC 43300
Streptococcus pneumoniae [17] = assay: Potency index, ratio of azithromycin MIC to compound MIC for erythromycin-resistant Streptococcus pneumoniae B1 harboring ermB gene

## CC[C@H]1OC(=O)[C@H](C)[C@@H](OC(=O)Cc2cccnc2)[C@H](C)[C@@H](O[C@@H]2O[C@H](C)C[C@H](N(C)C)[C@H]2O)[C@](C)(OC)C[C@@H](C)C(=O)[C@H](C)[C@@H](OC(=O)NCCNC(=O)c2cc([N+](=O)[O-])cc([N+](=O)[O-])c2)[C@]1(C)O
Streptococcus pneumoniae [1]
  Ratio: 32
Streptococcus pneumoniae [2]
  Ratio: 8
Streptococcus pneumoniae [3]
  Ratio: 32
Streptococcus pneumoniae [4]
  MIC: 32 µg/mL (≈ 32.4 µM)
Staphylococcus aureus [5]
  MIC: 1 µg/mL (≈ 1.01 µM)
Escherichia coli
  MIC: 64 µg/mL (≈ 64.7 µM)
Streptococcus pneumoniae [6]
  MIC: 4 µg/mL (≈ 4.04 µM)
Streptococcus pneumoniae [7]
  MIC: 0.5 µg/mL (≈ 0.506 µM)
Pseudomonas aeruginosa
  MIC: 64 µg/mL (≈ 64.7 µM)
Bacillus subtilis
  MIC: 1 µg/mL (≈ 1.01 µM)
Streptococcus pneumoniae [8]
  Ratio: 4
Staphylococcus aureus [9]
  MIC: 64 µg/mL (≈ 64.7 µM)
Streptococcus pyogenes [10]
  MIC: 128 µg/mL (≈ 129 µM)
Streptococcus pyogenes [11]
  MIC: 0.015 µg/mL (≈ 0.0152 µM)

## CC[C@H]1OC(=O)[C@H](C)[C@@H](OC(=O)Cc2cccnc2)[C@H](C)[C@@H](O[C@@H]2O[C@H](C)C[C@H](N(C)C)[C@H]2O)[C@](C)(OC)C[C@@H](C)C(=O)[C@H](C)[C@@H](OC(=O)NCCNC(=O)C#Cc2cccc3ccccc23)[C@]1(C)O
Streptococcus pneumoniae [4]
  MIC: 32 µg/mL (≈ 32.9 µM)
Streptococcus pyogenes [12]
  Ratio: 4
Staphylococcus aureus [5]
  MIC: 4 µg/mL (≈ 4.11 µM)
Escherichia coli
  MIC: > 128 µg/mL
Streptococcus pneumoniae [6]
  MIC: 16 µg/mL (≈ 16.4 µM)
Streptococcus pneumoniae [7]
  MIC: 1 µg/mL (≈ 1.03 µM)
Pseudomonas aeruginosa
  MIC: > 128 µg/mL
Bacillus subtilis
  MIC: 2 µg/mL (≈ 2.06 µM)
Staphylococcus aureus [9]
  MIC: 64 µg/mL (≈ 65.8 µM)
Streptococcus pyogenes [10]
  MIC: 32 µg/mL (≈ 32.9 µM)
Streptococcus pyogenes [11]
  MIC: 0.125 µg/mL (≈ 0.128 µM)
Streptococcus pyogenes [13]
  Ratio: 4

## CC[C@H]1OC(=O)[C@H](C)[C@@H](OC(=O)Cc2cccnc2)[C@H](C)[C@@H](O[C@@H]2O[C@H](C)C[C@H](N(C)C)[C@H]2O)[C@](C)(OC)C[C@@H](C)C(=O)[C@H](C)[C@@H](OC(=O)NCCNC(=O)c2ccc([N+](=O)[O-])cc2N)[C@]1(C)O
Streptococcus pneumoniae [1]
  Ratio: 32
Streptococcus pneumoniae [2]
  Ratio: 16
Streptococcus pneumoniae [3]
  Ratio: 32
Streptococcus pneumoniae [4]
  MIC: 16 µg/mL (≈ 16.7 µM)
Staphylococcus aureus [14]
  Ratio: 4
Staphylococcus aureus [5]
  MIC: 1 µg/mL (≈ 1.04 µM)
Streptococcus pneumoniae [15]
  Ratio: 8
Escherichia coli
  MIC: 64 µg/mL (≈ 66.7 µM)
Streptococcus pneumoniae [6]
  MIC: 4 µg/mL (≈ 4.17 µM)
Staphylococcus aureus [16]
  Ratio: 4
Streptococcus pneumoniae [7]
  MIC: 0.25 µg/mL (≈ 0.261 µM)
Pseudomonas aeruginosa
  MIC: 64 µg/mL (≈ 66.7 µM)
Bacillus subtilis
  MIC: 1 µg/mL (≈ 1.04 µM)
Streptococcus pneumoniae [8]
  Ratio: 8
Staphylococcus aureus [9]
  MIC: 64 µg/mL (≈ 66.7 µM)
Streptococcus pyogenes [10]
  MIC: 128 µg/mL (≈ 133 µM)
Streptococcus pyogenes [11]
  MIC: 0.03 µg/mL (≈ 0.0313 µM)
Streptococcus pneumoniae [17]
  Ratio: 8

## CC[C@H]1OC(=O)[C@H](C)[C@@H](OC(=O)Cc2cccnc2)[C@H](C)[C@@H](O[C@@H]2O[C@H](C)C[C@H](N(C)C)[C@H]2O)[C@](C)(OC)C[C@@H](C)C(=O)[C@H](C)[C@@H](OC(=O)NCCNC(=O)c2ccc(C3CCCCC3)cc2)[C@]1(C)O
Streptococcus pneumoniae [4]
  MIC: 64 µg/mL (≈ 65.2 µM)
Streptococcus pyogenes [12]
  Ratio: 4
Staphylococcus aureus [5]
  MIC: 2 µg/mL (≈ 2.04 µM)
Escherichia coli
  MIC: 128 µg/mL (≈ 130 µM)
Streptococcus pneumoniae [6]
  MIC: 32 µg/mL (≈ 32.6 µM)
Streptococcus pneumoniae [7]
  MIC: 1 µg/mL (≈ 1.02 µM)
Pseudomonas aeruginosa
  MIC: 128 µg/mL (≈ 130 µM)
Bacillus subtilis
  MIC: 4 µg/mL (≈ 4.08 µM)
Staphylococcus aureus [9]
  MIC: 32 µg/mL (≈ 32.6 µM)
Streptococcus pyogenes [10]
  MIC: 32 µg/mL (≈ 32.6 µM)
Streptococcus pyogenes [11]
  MIC: 0.5 µg/mL (≈ 0.51 µM)
Streptococcus pyogenes [13]
  Ratio: 4

Source: ChEMBL document CHEMBL4118255, “Synthesis and antibacterial evaluation of novel 11-O-aralkylcarbamoyl-3-O-descladinosylclarithromycin derivatives” (2018)
